Hits are enriched below; roughly 5.9% of the tested compounds scored in any of these assays.
T cruzi growth-1 = T. cruzi proliferation inhibition. hit rate 5.9% among 77,000. T. cruzi beta-gal in NIH3T3, GalScreen luminescence, 90 h. inhibition, % at 8.34 µM;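 active = mean inhibition above about 93%, with at least 55% of replicates each passing it, limit read from the data, passing the limit was not always enough; inconclusive = only one of those two conditions holds; inactive = neither condition holds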
Pf Dd2 inh = P. falciparum Dd2 growth inhibition | SYBR Green, 72 h; stronger effect = lower value | activity change, % at 10 µM | hit rate 2.3% among 94,000 | AID 1159554; in the data active = activity change below about -80%; inconclusive = no clear call, values can overlap the other calls
GASC1 inh = blocks human GASC-1 (KDM4C) demethylase activity; AID 720574; GST-KDM4C 2-372, H3K9me3 peptide, LANCE TR-FRET; inhibition, % at 12.5 µM; Q9H3R0; hit rate 0.15% among 96,000;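 active = mean replicate inhibition above about 25%, with at least 55% of replicates also reaching it, limit read from the data, passing the limit was not always enough; inconclusive = only one of those two conditions met; inactive = neither condition met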
Target sequence (Q9H3R0 2-372 limits assumed): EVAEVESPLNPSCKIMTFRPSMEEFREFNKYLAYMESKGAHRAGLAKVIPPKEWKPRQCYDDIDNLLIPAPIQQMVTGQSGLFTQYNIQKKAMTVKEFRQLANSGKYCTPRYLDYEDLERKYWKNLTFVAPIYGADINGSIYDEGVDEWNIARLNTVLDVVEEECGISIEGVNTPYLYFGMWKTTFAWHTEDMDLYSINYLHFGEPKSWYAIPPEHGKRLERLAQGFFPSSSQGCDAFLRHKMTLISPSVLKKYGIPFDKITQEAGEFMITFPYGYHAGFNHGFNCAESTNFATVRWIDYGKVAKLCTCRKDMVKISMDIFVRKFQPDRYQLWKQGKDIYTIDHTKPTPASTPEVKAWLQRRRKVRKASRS
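Material: N-terminal GST-fused human GASC-1 (KDM4C) fragment, residues 2-372. Input: 10 nM enzyme. Incubation: enzyme reaction 30 min, then detection 60 min, both room temperature. Doses: one test concentration per compound. Read-out basis: inhibition from TR-FRET ratio decrease. Detection: LANCE TR-FRET, excitation 340 nm, emissions 618 and 671 nm.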
IDH1 R132H inh = inhibitors of human IDH1 R132H. O75874. AID 624101. IDH1 R132H reductase, diaphorase/resazurin fluorescence, 60 min. hit rate 0.18% among 70,000. inhibition, % at 10 µM; in the data active = inhibition above about 34%; inconclusive = no clear call, values can overlap the other calls; inactive = below about 11%;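 also: 0% = DMSO and 100% = no enzyme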
T cruzi growth-2 = inhibitors of T. cruzi proliferation; shares compounds with T cruzi growth-1; inhibition, % at 8.35 µM; AID 651739; T. cruzi beta-gal in NIH3T3, GalScreen luminescence, 90 h; hit rate 72% among 5,600;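 active = mean replicate inhibition above about 95% and at least 55% of replicates individually reaching it, limit read from the data; inconclusive = only one of the two criteria is met; inactive = neither criterion is met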
T cruzi growth-3 = Trypanosoma cruzi proliferation inhibition. shares compounds with T cruzi growth-1. T. cruzi beta-gal in NIH3T3, GalScreen luminescence, 90 h. inhibition, % at 2.09 µM. hit rate 21% among 5,600;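 active = mean inhibition above about 95%, with at least 55% of replicates also reaching it, limit read from the data; inconclusive = meets just one of the two conditions; inactive = meets neither condition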;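 also: plate controls were neutral control median for no effect and positive control median for full effect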
NIH3T3 tox = cytotoxicity in mouse NIH/3T3 fibroblasts; hit rate 14% among 5,600; cytotoxicity (signal decrease), % at 8.35 µM; shares compounds with T cruzi growth-1; NIH/3T3 viability, CellTiter-Glo ATP luminescence, 90 h;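 active = mean signal decrease across replicates above about 35% based on untreated-well scatter, with enough replicates individually passing, limit read from the data; inconclusive = no rule stated though some were filed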;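 also: 0% = median of neutral control wells and 100% = median of positive control wells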
3T3 cytotox 2 = kills mouse NIH/3T3 fibroblasts; hit rate 56% among 5,600; inhibition, % at 24.9 µM; shares compounds with T cruzi growth-1; AID 651744; NIH/3T3 viability, CellTiter-Glo ATP luminescence, 90 h;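 active = mean loss of cell viability signal at or above a set limit, and enough replicates individually reaching it; inconclusive = meets only the mean limit or only the replicate share; inactive = meets neither condition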;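 also: 0% = median of neutral control wells and 100% = median of positive control wells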
* marks the source's active call; other numbers are inactive results; ? = inconclusive; / = not tested or not shown.

SMILES | T cruzi growth-1 | Pf Dd2 inh | GASC1 inh | IDH1 R132H inh | T cruzi growth-2 | T cruzi growth-3 | NIH3T3 tox | 3T3 cytotox 2
C[C@@H]1CN([C@H](C)CO)S(=O)(=O)c2ccc(-c3cccc(F)c3)cc2O[C@@H]1CN(C)S(=O)(=O)c1ccccc1 | 114* | -33 | -1 | 0 | 97* | 84 | 26 | 54*
C[C@@H]1O[C@@H](O[C@@H]2[C@@H](O)[C@H](C)O[C@@H](OCC3OC(Oc4c(-c5ccc(O)c(O)c5)oc5cc(O)cc(O)c5c4=O)C(O)C(O)C3O)[C@@H]2O)[C@H](O)[C@H](O)[C@H]1O (some centres not stated) | / | / | / | -1 | / | / | / | /
N#Cc1c(-c2ccccc2)nc2n1CCS2 | / | / | / | -1 | / | / | / | /
Cc1noc(C)c1S(=O)(=O)N(C)C[C@H]1Oc2ccc(NS(C)(=O)=O)cc2C(=O)N([C@@H](C)CO)C[C@H]1C | 77 | 34 | 0 | / | / | / | / | /
C[C@H](CO)N1C[C@H](C)[C@@H](CN(C)C(=O)Nc2cc(F)ccc2F)Oc2cc(-c3cccc(F)c3)ccc2S1(=O)=O | 107* | -58 | 0 | -1 | 111* | 88 | 25 | 32*
N#C[C@H]1[C@H](c2ccc(C3=CCCC3)cc2)[C@@H](CO)N1C(=O)c1cccc(F)c1 | 56 | 13 | -3 | / | / | / | / | /
COc1ccc(NC(=O)N2CC3(C2)CN(C(=O)C2CCC2)[C@@H](CO)c2c3c3ccc(OC)cc3n2C)cc1 | / | -29 | 1 | / | / | / | / | /
COc1ccccc1NC(=O)N1CCCCN2[C@@H](CO)[C@H](c3ccc(C#Cc4ccccc4)cc3)[C@@H]2C1 | 112* | ? | -3 | / | 92 | 108* | 118* | 104*
CC(C)NC(=O)N(C)C[C@H]1Oc2ccc(NC(=O)Nc3ccc(C(F)(F)F)cc3)cc2C(=O)N([C@@H](C)CO)C[C@@H]1C | -5 | 19 | 0 | 0 | / | / | / | /
Cc1noc(C)c1C(=O)N(C)C[C@H]1OCc2ccccc2-c2ccccc2C(=O)N([C@H](C)CO)C[C@H]1C | ? | -10 | 0 | / | 75 | 4 | -7 | 10
C[C@@H]1CN([C@H](C)CO)C(=O)Cc2cc(NS(=O)(=O)c3ccc(Cl)cc3)ccc2O[C@@H]1CN(C)Cc1ccc2c(c1)OCO2 | 99* | 20 | 1 | / | 106* | 38 | ? | 42*
C[C@@H]1CN([C@@H](C)CO)C(=O)Cc2cc(NC(=O)NC3CCCCC3)ccc2O[C@@H]1CN(C)CC1CCCCC1 | 30 | 4 | 1 | / | / | / | / | /
COc1ccc(NC(=O)Nc2ccc3c(c2)C(=O)N([C@H](C)CO)C[C@H](C)[C@@H](CN(C)C(=O)Nc2cccc4ccccc24)OCCCC[C@H](C)O3)cc1 | 35 | -15 | 0 | / | / | / | / | /
C[C@H](CO)N1C[C@H](C)[C@H](CN(C)S(=O)(=O)c2cccs2)Oc2ccc(NS(=O)(=O)c3cn(C)cn3)cc2CC1=O | -12 | 15 | 0 | / | / | / | / | /
C[C@H](CO)N1C[C@H](C)[C@@H](CN(C)Cc2ccccc2)Oc2cc(Br)ccc2S1(=O)=O | 104 | -21 | 3 | 0 | / | / | / | /
C[C@@H]1CN([C@H](C)CO)C(=O)c2cc(NS(=O)(=O)c3ccc(Cl)cc3)ccc2O[C@@H](C)CCCCO[C@@H]1CN(C)C(=O)CCC(F)(F)F | 99* | -36 | 0 | / | 82 | 52 | 16 | 71*
COc1cc([N+](=O)[O-])ccc1NC(=O)CSc1nc2c(c(C(F)(F)F)n1)CCCC2 | / | / | / | 0 | / | / | / | /
O=C(NCCc1ccccc1)[C@@H]1N[C@@H]2c3ccc(-c4ccc(F)cc4)c(=O)n3C[C@@H]2[C@H]1CO | / | -24 | -2 | / | / | / | / | /
COc1ccc(S(=O)(=O)N(C)C[C@@H]2OCCCC[C@H](C)Oc3ccc(NS(=O)(=O)c4ccc(F)cc4)cc3C(=O)N([C@@H](C)CO)C[C@@H]2C)cc1 | 118* | -53 | 0 | / | 108* | 40 | -27 | -8
C[C@H]1CN([C@@H](C)CO)C(=O)c2cccc(N(C)C)c2O[C@H]1CN(C)Cc1ccc(C(F)(F)F)cc1 | 33 | -12 | 1 | -1 | / | / | / | /
C[C@@H]1CN([C@@H](C)CO)C(=O)c2c(c3ccccc3n2C)-c2ccccc2CO[C@@H]1CN(C)S(=O)(=O)c1cn(C)cn1 | ? | 1 | -1 | -3 | 8 | -50 | 1 | 31*
CCCNC(=O)N[C@@H]1CC[C@H](CC(=O)N2CCN(C)CC2)O[C@H]1CO | 11 | 2 | 3 | 0 | / | / | / | /
CC(C)CC#Cc1ccc2c(c1)O[C@@H](CN(C)C(=O)NC(C)C)[C@@H](C)CN([C@H](C)CO)S2(=O)=O | 51 | -25 | 0 | -4 | / | / | / | /
C/C=C/c1ccc2c(c1)O[C@H](CN(C)Cc1cccnc1)[C@@H](C)CN([C@H](C)CO)S2(=O)=O | 106* | -22 | 0 | ? | 103* | 100* | 48* | 71*
COc1ccc(NC(=O)Nc2ccc3c(c2)C(=O)N([C@H](C)CO)C[C@@H](C)[C@H](CN(C)Cc2ccc4c(c2)OCO4)OCCCC[C@@H](C)O3)cc1 | 101* | -83* | -1 | / | 93 | 95 | ? | 106*
SMILES | T cruzi growth-1 | Pf Dd2 inh | GASC1 inh | IDH1 R132H inh | T cruzi growth-2 | T cruzi growth-3 | NIH3T3 tox | 3T3 cytotox 2
CO[C@@H]1CN(C)C(=O)c2cc(NC(=O)c3ccc(Oc4ccccc4)cc3)ccc2OC[C@H](C)NC[C@@H]1C | -56 | -79 | -2 | 0 | / | / | / | /
C[C@@H]1CN([C@@H](C)CO)C(=O)c2cc(-c3ccncc3)cnc2O[C@H]1CN(C)Cc1ccc(Oc2ccccc2)cc1 | 94* | -61 | 2 | 0 | 102* | 69 | 41* | 104*
C[C@@H]1CN([C@H](C)CO)S(=O)(=O)c2ccc(C#Cc3ccccn3)cc2O[C@H]1CN(C)Cc1cccc(F)c1 | 121* | -28 | -11 | 1 | 103* | 86 | ? | 81*
CN(C)C(=O)c1cccc(-c2ccc([C@H]3[C@@H](CO)N4CCCCN(C(=O)C5CCCC5)C[C@H]34)cc2)c1 | 103* | 11 | / | / | 98* | 92 | 3 | -3
COCC(=O)Nc1ccc2c(c1)C(=O)N(C)C[C@H](OC)[C@H](C)CN(C(=O)COC)[C@H](C)CO2 | -23 | / | -1 | 0 | / | / | / | /
CC(C)CC#Cc1ccc2c(c1)O[C@@H](CN(C)C(=O)c1ccccc1F)[C@H](C)CN([C@@H](C)CO)S2(=O)=O | 105* | -82* | -2 | 0 | 106* | 106* | ? | 106*
C[C@@H]1CN([C@@H](C)CO)C(=O)c2cc(C3=CCCC3)cnc2O[C@@H]1CN(C)Cc1ccccc1 | ? | -26 | -1 | -1 | ? | 36 | -11 | 17
C[C@H](CO)N1C[C@H](C)[C@@H](CN(C)Cc2ccc(-c3ccccc3)cc2)Oc2c(NC(=O)c3ccncc3)cccc2C1=O | 102* | -28 | 1 | / | 105* | 98* | 49* | 36*
O=C(C[C@@H]1C=C[C@@H](NS(=O)(=O)c2ccc(F)cc2)[C@@H](CO)O1)N1CCN(c2ccccc2)CC1 | 18 | 11 | 3 | 0 | / | / | / | /

High-throughput results as filed in PubChem BioAssay.
